A selection follows.
Apaf-1 act: activators of human Apaf-1 apoptosome, primary screen, biochemical, DEVD-Rh110 fluorescence, uHTS; Apaf-1 apoptosome caspase-3 activation; stronger effect = lower value; activity change, negative = activation, % at 20 µM; actives 0.31% (n = 330,000);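 active = activity change at or below -40% at 20 µM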
Target sequence (O14727 whole entry, looked up): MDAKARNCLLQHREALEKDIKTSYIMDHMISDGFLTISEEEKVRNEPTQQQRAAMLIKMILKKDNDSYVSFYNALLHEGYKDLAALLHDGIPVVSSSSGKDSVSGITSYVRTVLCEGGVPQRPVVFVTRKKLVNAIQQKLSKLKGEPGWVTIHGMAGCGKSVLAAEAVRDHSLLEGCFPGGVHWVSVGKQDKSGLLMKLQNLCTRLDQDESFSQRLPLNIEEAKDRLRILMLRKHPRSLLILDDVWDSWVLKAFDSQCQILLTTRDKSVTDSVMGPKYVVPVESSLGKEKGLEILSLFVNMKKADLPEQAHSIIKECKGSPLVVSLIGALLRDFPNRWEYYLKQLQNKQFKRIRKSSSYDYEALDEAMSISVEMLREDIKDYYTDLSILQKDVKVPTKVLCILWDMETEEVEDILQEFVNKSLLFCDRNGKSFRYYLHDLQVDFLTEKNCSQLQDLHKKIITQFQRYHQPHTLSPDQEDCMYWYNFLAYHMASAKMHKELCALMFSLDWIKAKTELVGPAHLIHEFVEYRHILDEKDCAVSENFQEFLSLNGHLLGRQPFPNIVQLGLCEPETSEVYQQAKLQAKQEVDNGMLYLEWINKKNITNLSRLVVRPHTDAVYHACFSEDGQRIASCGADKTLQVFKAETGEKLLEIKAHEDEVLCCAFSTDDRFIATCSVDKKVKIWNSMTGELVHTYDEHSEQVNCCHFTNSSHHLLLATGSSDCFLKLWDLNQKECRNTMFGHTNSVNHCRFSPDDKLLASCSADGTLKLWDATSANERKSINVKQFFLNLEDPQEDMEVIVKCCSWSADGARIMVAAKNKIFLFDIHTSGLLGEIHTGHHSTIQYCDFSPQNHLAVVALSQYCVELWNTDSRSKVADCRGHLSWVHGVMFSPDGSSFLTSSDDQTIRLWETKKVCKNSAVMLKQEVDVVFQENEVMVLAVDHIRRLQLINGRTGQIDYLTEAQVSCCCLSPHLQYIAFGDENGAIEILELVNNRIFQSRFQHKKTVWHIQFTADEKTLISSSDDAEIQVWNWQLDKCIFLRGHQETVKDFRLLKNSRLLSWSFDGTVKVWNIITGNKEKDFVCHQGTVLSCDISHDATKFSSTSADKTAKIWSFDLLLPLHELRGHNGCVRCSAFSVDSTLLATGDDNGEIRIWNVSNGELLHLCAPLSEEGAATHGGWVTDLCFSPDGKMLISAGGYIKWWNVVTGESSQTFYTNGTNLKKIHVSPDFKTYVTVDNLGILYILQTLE
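Material: biochemical Apaf-1 apoptosome reconstitution; Medium: 20 mM HEPES buffer, pH 7.5, containing CHAPS and BSA; Reagent: dATP, cytochrome c, and (Z-DEVD)2-Rh110 caspase-3 substrate; Times: 30 min preincubation, 50 min reaction, room temperature; Signal: Rh110 fluorescence, excitation 480 nm, emission 540 nm; Measure: Caspase-3 activity via Apaf-1.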
Rh110 interf act: Rh110 fluorescence interference by putative Apaf-1 activators, confirmation, artefact control for Apaf-1 activator project, biochemical, 20 µM | shares compounds with Apaf-1 act | quenched caspase reaction, Ex480/Em540 | fluorescence interference (activity change), % at 20 µM, hits read low | 980 tested, under 10 active;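 active = mean activity change at or below -40% when tested at 20 µM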
Apaf-1 act conf: Apaf-1 activators, single-dose retest, confirmation, biochemical, fluorescence, DEVD-Rh110, 20 µM | shares compounds with Apaf-1 act | reconstituted apoptosome caspase-3 activity; stronger effect = lower value | activity change, negative = activation, % at 20 µM | actives 5% (n = 980) | AID 504617, 2011;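 active = mean activity change at or below -40%, meaning activation of 40% or more, at 20 µM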
Starred values were filed as active, the others as inactive.

SMILES | Apaf-1 act | others
O=C1N(CN2CCOCC2)c2ccccc2C1(O)c1c[nH]c2ccccc12 (stereo not given) | -80* | Rh110 interf act=9;Apaf-1 act conf=9
CCOC(=O)C(O)(c1ccc(N(C)C(=O)c2ccc(Cl)c(Cl)c2)cc1)C(F)(F)F (stereo not given) | -190* | Rh110 interf act=-2;Apaf-1 act conf=23
COc1ccc2c(c1)NP(=S)(Oc1ccccc1)N2 (stereo not given) | 50
c1ccc(-c2[nH]c[n+](CC3CO3)c2-c2ccccc2)cc1 (stereo not given) | 51
CCN(CCO)c1ccc(N=Cc2c(O)n(C)c(=S)[nH]c2=O)cc1 | 51
C=CCN1CC[C@]23c4c5ccc(O)c4O[C@H]2C(=O)CC[C@@]3(O)[C@H]1C5 | 15
COC(=O)C1=C(c2ccc(F)cc2OCc2ccccc2)C[C@@H]2CC[C@H]1N2C(=O)NC1CCN(Cc2ccccc2)CC1 | 53
CC(C)[C@H]1C(=O)N2CCC[C@H]2[C@]2(O)O[C@](NC(=O)[C@@H]3C=C4c5cccc6[nH]cc(c56)C[C@H]4N(C)C3)(C(C)C)C(=O)N12 | 95
COC(=O)C1=C(c2ccc(Cl)c(C(F)(F)F)c2)C[C@@H]2CC[C@H]1N2C(=O)NCCOc1ccc(OC)cc1 | 40
Cc1[nH]n(-c2ccccc2)c(=O)c1C(c1ccc([N+](=O)[O-])cc1)c1c(C)[nH]n(-c2ccccc2)c1=O | 79
C[n+]1c(-c2ccccc2)c2cc(N)ccc2c2ccc(N)cc21 | 98
NS(=O)(=O)c1ccc(N=Nc2c(O)[nH]c(=S)[nH]c2=O)cc1 | -138* | Rh110 interf act=4;Apaf-1 act conf=4
CCOC(=O)c1c(NS(=O)(=O)c2ccccc2)n(CCCOC)c2nc3ccccc3nc12 | 96
CCCCn1c(NC(=O)c2ccco2)c(C(=O)OCC)c2nc3ccccc3nc21 | 83
CC(NC(C)(C)C)C(=O)c1cccc(Cl)c1 (stereo not given) | -8
COCCNC(=O)c1c(NC(=O)c2ccc(Br)o2)n(Cc2ccccc2)c2nc3ccccc3nc12 | 67
COCCCn1c(N)c(C(=O)NCc2ccco2)c2nc3ccccc3nc21 | 95
CCCCCCCCCCCCCCCC[N+](C)(C)C | 85
NC(Cc1cc(O)c(O)cc1O)C(=O)O (stereo not given) | 84
CCn1nc(/C=C/c2ccccc2)nc2c(=O)n(C)c(=O)nc1-2 | 99
COCCCn1c(N)c(C(=O)NCCC(C)C)c2nc3ccccc3nc21 | 91
CCCCCn1c(NC(=O)c2ccco2)c(C(=O)OCC)c2nc3ccccc3nc21 | 92
COc1ccccc1CCNCc1cc2c(cc1[N+](=O)[O-])OCO2 | -192* | Rh110 interf act=5;Apaf-1 act conf=13
CNc1ccc2nc3ccccc3[n+](C)c2c1 | 89
Cc1cc(/C=C2/C(=O)NC(=O)N(Cc3ccco3)C2=O)c(C)n1-c1ccccc1 | -53* | Rh110 interf act=-4;Apaf-1 act conf=14
SMILES | Apaf-1 act | others
Cn1c(=O)[nH]c2nncnc2c1=O | 68
CC(C)C[C@H]1C(=O)N2CCCC2[C@]2(O)O[C@](NC(=O)[C@@H]3C=C4c5cccc6[nH]cc(c56)CC4N(C)C3)(C(C)C)C(=O)N12 (stereo not given in full) | 87
CCC(C)N1C(=O)NC(=O)C2(Cc3c(ccc4ccccc34)N(C)C2)C1=O (stereo not given) | 65
O=[N+]([O-])c1ccc(NC2CCCC2)c2ccncc12 | 42
CCN(CC)c1ccc(N=Cc2c(O)n(-c3cc(OC)ccc3OC)c(=O)[nH]c2=O)cc1 | 48
COC(=O)c1nc(-c2ccc3c(n2)C(=O)C(N)=C(OC)C3=O)c(N)c(-c2ccc(OC)c(OC)c2O)c1C | 89
CC(C)CC(N(C)C)C1(c2ccc(Cl)cc2)CCC1 (stereo not given) | 5
O=C1NC(=O)N(c2ccc(Cl)cc2)C(=O)/C1=C/c1coc2ccc(O)cc2c1=O | -41* | Rh110 interf act=0;Apaf-1 act conf=17
Clc1ccc(C[n+]2c(-c3ccccc3)cc(-c3ccccc3)cc2-c2ccccc2)cc1 | 52
CCOc1ccc(Cl)cc1CNCCc1ccc(F)cc1 | -44* | Rh110 interf act=-1;Apaf-1 act conf=11
CC(=O)OCC[N+](C)(C)C | -3
COC(=O)C(Cc1ccc(N(CCCl)CCCl)cc1)N=Cc1ccccc1O (stereo not given) | -63*
CCCCOCCCn1c(N)c(C(=O)OCCOC)c2nc3ccccc3nc21 | 66
CCCN1CCc2cc(O)cc3c2[C@H]1Cc1ccc(O)c(O)c1-3 | 45
Clc1ccc(C(c2ccc(Cl)cc2)n2cc[n+](CC(OCc3ccc(Cl)cc3Cl)c3ccc(Cl)cc3Cl)c2)cc1 (stereo not given) | 89
Cc1ccc(-c2ccc(=O)n(CCC(=O)N3CCC4(CC3)OCCO4)n2)cc1 | -49* | Rh110 interf act=2;Apaf-1 act conf=11
Nc1cncc(C(=O)O)c1 | 41
COc1cc2c(cc1OC)-c1c(OC)c(OC)cc3c1C(C2)N(C)CC3 (stereo not given) | 95
Cc1c2ccncc2c(C)c2c1[nH]c1ccccc12 | 67
Nc1c(C(=O)NCc2ccco2)c2nc3ccccc3nc2n1CCN1CCOCC1 | 44

Screening data as filed in PubChem.
